ChEMBL document CHEMBL2062469, “1-(2-Mercaptobenzenesulfonyl)-3-hydroxyguanidines--novel potent antiproliferatives, synthesis and in vitro biological activity” (2012)

Tests used:
Type in all cases: functional
[1] = tested on: HOP-92; assay: Cytostatic activity against human HOP92 cells
Method in brief: (§1)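 NCI-60 human tumor cell line screen run by the US National Cancer Institute under the NIH Developmental Therapeutics Program protocol. A single-dose prescreen at 10 µM came first. Selected compounds then went into the 5-dose assay. Cytostatic activity is reported as GI50 (µM).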

[2] = tested on: A498; assay: Cytostatic activity against human A498 cells; method in brief: as §1
[3] = tested on: M14; assay: Cytostatic activity against human M14 cells; method in brief: as §1
[4] = tested on: MDA-MB-468; assay: Cytostatic activity against human MDA-MB-468 cells; method in brief: as §1
[5] = tested on: MCF7; assay: Cytostatic activity against human MCF7 cells; method in brief: as §1
[6] = tested on: NCI-H322M; assay: Cytostatic activity against human NCI-H322M cells; method in brief: as §1
[7] = tested on: HT-29; assay: Cytostatic activity against human HT-29 cells; method in brief: as §1
[8] = tested on: IGROV-1; assay: Cytostatic activity against human IGROV1 cells; method in brief: as §1
[9] = tested on: CAKI-1; assay: Cytostatic activity against human Caki1 cells; method in brief: as §1
[10] = tested on: NCI-H23; assay: Cytostatic activity against human NCI-H23 cells; method in brief: as §1
[11] = tested on: NCI-H226; assay: Cytostatic activity against human NCI-H226 cells; method in brief: as §1
[12] = tested on: UACC-257; assay: Cytostatic activity against human UACC257 cells
Method in brief: (§2)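 Human tumour cell lines from the NCI-60 panel, tested at the US National Cancer Institute under the NIH Developmental Therapeutics Program protocol. A single-dose prescreen at 10 µM came first. Selected compounds then went to a 5-dose assay, which gave GI50 and TGI values in µM.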

[13] = tested on: SF-295; assay: Cytostatic activity against human SF295 cells; method in brief: as §1
[14] = tested on: OVCAR-5; assay: Cytostatic activity against human OVCAR5 cells; method in brief: as §1
[15] = tested on: SW-620; assay: Cytostatic activity against human SW620 cells; method in brief: as §2
[16] = tested on: BT-549; assay: Cytostatic activity against human BT549 cells; method in brief: as §1
[17] = tested on: SN12C; assay: Cytostatic activity against human SN12C cells; method in brief: as §1
[18] = tested on: DU-145; assay: Cytostatic activity against human DU145 cells; method in brief: as §1
[19] = tested on: SF-539; assay: Cytostatic activity against human SF539 cells; method in brief: as §1
[20] = tested on: NCI/ADR-RES; assay: Cytostatic activity against human NCI-ADR-RES cells; method in brief: as §1
[21] = tested on: HCT-116; assay: Cytostatic activity against human HCT116 cells; method in brief: as §1
[22] = tested on: OVCAR-3; assay: Cytostatic activity against human OVCAR3 cells; method in brief: as §1
[23] = tested on: SF-268; assay: Cytostatic activity against human SF268 cells; method in brief: as §1
[24] = Cytostatic activity against human […] cells; method in brief: as §1
[25] = tested on: MDA-MB-231; assay: Cytostatic activity against human MDA-MB-231/ATCC cells; method in brief: as §1
[26] = tested on: SK-MEL-5; assay: Cytostatic activity against human SK-MEL-5 cells; method in brief: as §1
[27] = tested on: HCT-15; assay: Cytostatic activity against human HCT15 cells; method in brief: as §1
[28] = tested on: OVCAR-8; assay: Cytostatic activity against human OVCAR8 cells; method in brief: as §1
[29] = tested on: RXF 393; assay: Cytostatic activity against human RXF393 cells; method in brief: as §1
[30] = tested on: U-251; assay: Cytostatic activity against human U251 cells; method in brief: as §2
[31] = tested on: K562; assay: Cytostatic activity against human K562 cells; method in brief: as §1
[32] = tested on: HCC 2998; assay: Cytostatic activity against human HCC2998 cells; method in brief: as §1
[33] = tested on: SK-OV-3; assay: Cytostatic activity against human SKOV3 cells; method in brief: as §1
[34] = tested on: SNB-75; assay: Cytostatic activity against human SNB75 cells; method in brief: as §2
[35] = tested on: KM12; assay: Cytostatic activity against human KM12 cells; method in brief: as §1
[36] = tested on: UO-31; assay: Cytostatic activity against human UO31 cells; method in brief: as §2
[37] = tested on: SK-MEL-2; assay: Cytostatic activity against human SK-MEL-2 cells; method in brief: as §1
[38] = tested on: NCI-H460; assay: Cytostatic activity against human NCI-H460 cells; method in brief: as §1
[39] = tested on: SR; assay: Cytostatic activity against human SR cells; method in brief: as §2
[40] = tested on: SNB-19; assay: Cytostatic activity against human SNB19 cells; method in brief: as §1
[41] = tested on: EKVX; assay: Cytostatic activity against human EKVX cells; method in brief: as §1
[42] = tested on: LOX IMVI; assay: Cytostatic activity against human LOXIMVI cells; method in brief: as §1
[43] = tested on: MOLT-4; assay: Cytostatic activity against human MOLT4 cells; method in brief: as §1
[44] = tested on: NCI-H522; assay: Cytostatic activity against human NCI-H522 cells; method in brief: as §1
[45] = tested on: OVCAR-4; assay: Cytostatic activity against human OVCAR4 cells; method in brief: as §1
[46] = tested on: HOP-62; assay: Cytostatic activity against human HOP62 cells; method in brief: as §1
[47] = tested on: MDA-MB-435; assay: Cytostatic activity against human MDA-MB-435 cells; method in brief: as §1
[48] = tested on: Hs-578T; assay: Cytostatic activity against human Hs 578T cells; method in brief: as §1
[49] = tested on: CCRF-CEM; assay: Cytostatic activity against human CCRF-CEM cells; method in brief: as §1
[50] = tested on: Malme-3M; assay: Cytostatic activity against human MALME-3M cells; method in brief: as §1
[51] = tested on: T47D; assay: Cytostatic activity against human T47D cells; method in brief: as §2
[52] = tested on: ACHN; assay: Cytostatic activity against human ACHN cells; method in brief: as §1
[53] = tested on: UACC-62; assay: Cytostatic activity against human UACC62 cells; method in brief: as §2
[54] = tested on: SK-MEL-28; assay: Cytostatic activity against human SK-MEL-28 cells; method in brief: as §1
[55] = tested on: PC-3; assay: Cytostatic activity against human PC3 cells; method in brief: as §1
[56] = tested on: COLO 205; assay: Cytostatic activity against human COLO205 cells; method in brief: as §1
[57] = tested on: 786-0; assay: Cytostatic activity against human 786-0 cells; method in brief: as §1

GI50 [4]: 1530 nM | GI50 [5]: 1360 nM | GI50 [6]: 1580 nM | GI50 [7]: 1850 nM | GI50 [10]: 1770 nM | GI50 [11]: 2010 nM | GI50 [14]: 2060 nM | GI50 [15]: 1460 nM | GI50 [16]: 1960 nM | GI50 [18]: 1670 nM | GI50 [21]: 1520 nM | GI50 [22]: 1700 nM | GI50 [25]: 1680 nM | GI50 [26]: 1520 nM | GI50 [27]: 2020 nM | GI50 [28]: 1770 nM | GI50 [30]: 1400 nM | GI50 [31]: 1530 nM | GI50 [32]: 1850 nM | GI50 [33]: 1810 nM | GI50 [37]: 2010 nM | GI50 [38]: 1790 nM | GI50 [43]: 1140 nM | GI50 [44]: 240 nM | GI50 [45]: 1710 nM | GI50 [47]: 1380 nM | GI50 [49]: 1040 nM | GI50 [51]: 1690 nM | GI50 [52]: 1700 nM | GI50 [54]: 1680 nM | GI50 [55]: 1850 nM | GI50 [56]: 1750 nM | GI50 [57]: 2270 nM
Structure (SMILES): N=C(NO)NS(=O)(=O)c1cc(-c2nnc(-c3ccccc3)s2)c(Cl)cc1SCc1ccc2c(c1)OCO2
GI50 [1]: 1820 nM | TGI [1]: 5.1 µM | GI50 [2]: 1980 nM | TGI [2]: 5.52 µM | GI50 [3]: 1740 nM | TGI [3]: 3.47 µM | TGI [4]: 2930 nM | TGI [5]: 3.01 µM | TGI [6]: 4.28 µM | TGI [7]: 3.43 µM | GI50 [8]: 1680 nM | TGI [8]: 3.95 µM | GI50 [9]: 2030 nM | TGI [9]: 4.42 µM | TGI [10]: 3.85 µM | TGI [11]: 4.02 µM | GI50 [12]: 1670 nM | TGI [12]: 3.23 µM | GI50 [13]: 1630 nM | TGI [13]: 3.55 µM | TGI [14]: 4.36 µM | TGI [15]: 2860 nM | TGI [16]: 4 µM | GI50 [17]: 1620 nM | TGI [17]: 3.45 µM | TGI [18]: 3.11 µM | GI50 [19]: 2150 nM | TGI [19]: 4.1 µM | GI50 [20]: 3.68 µM | TGI [21]: 3.31 µM | TGI [22]: 3.08 µM | GI50 [23]: 1610 nM | TGI [23]: 3.32 µM | GI50 [24]: 1760 nM | TGI [24]: 4.52 µM | TGI [25]: 3.37 µM | TGI [26]: 2840 nM | TGI [27]: 4.34 µM | TGI [28]: 3.74 µM | GI50 [29]: 1680 nM | TGI [29]: 3.53 µM | TGI [30]: 2850 nM | TGI [31]: 3.94 µM | TGI [32]: 3.59 µM | TGI [33]: 3.34 µM | GI50 [34]: 1070 nM | TGI [34]: 2340 nM | GI50 [35]: 1640 nM | TGI [35]: 3.03 µM | GI50 [36]: 1280 nM | TGI [36]: 3.54 µM | TGI [37]: 3.75 µM | TGI [38]: 3.56 µM | GI50 [39]: 880 nM | TGI [39]: 4.1 µM | GI50 [40]: 1770 nM | TGI [40]: 3.83 µM | GI50 [41]: 1650 nM | TGI [41]: 2990 nM | GI50 [42]: 1730 nM | TGI [43]: 3.08 µM | TGI [44]: 800 nM | TGI [45]: 4.98 µM | GI50 [46]: 1930 nM | TGI [46]: 3.71 µM | TGI [47]: 2770 nM | GI50 [48]: 2410 nM | TGI [48]: 6.61 µM | TGI [49]: 3.66 µM | GI50 [50]: 1710 nM | TGI [50]: 3.6 µM | TGI [51]: 4.15 µM | TGI [52]: 3.15 µM | GI50 [53]: 1700 nM | TGI [53]: 3.53 µM | TGI [54]: 3.5 µM | TGI [55]: 4.13 µM | TGI [56]: 3.28 µM
